Calls of active or inactive are those of the source. The rule behind the calls is not given here.
Legend:
[1] = Anticancer activity against human MCF7/ADR cells after 48 hrs by MTT assay; assay type: functional, cell-based; conditions: NCI/ADR-RES
Procedure, shortened: (§1)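 Cells grown in RPMI1640 with 10% heat-inactivated FBS and 1% penicillin-streptomycin at 37 °C, 5% CO2. Log-phase cells were seeded at 5 × 10^3/well 24 h before treatment, exposed to a range of peptide concentrations for 48 h, then given MTT for 4 h. Formazan was dissolved in DMSO and A490 read. Survival was computed relative to untreated wells, and IC50 taken from the survival curve.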

MCF7 [2] = experiment: Anticancer activity against human MCF7 cells after 48 hrs by MTT assay; assay type: functional, cell-based; conditions: MCF7, 48 h; procedure, shortened: as §1
K562 = experiment: Anticancer activity against human K562 cells after 48 hrs by MTT assay; assay type: functional, cell-based; conditions: K562, 48 h; procedure, shortened: as §1
[3] = Cytotoxicity against human GES-1 cells after 48 hrs by MTT assay; assay type: cell-based; conditions: GES1, 48 h; procedure, shortened: as §1
[4] = Anticancer activity against human K562/ADR cells after 48 hrs by MTT assay; assay type: functional, cell-based; procedure, shortened: as §1
MCF7 [5] = experiment: Induction of cytochrome c release in human MCF7 cells incubated for 2 hrs by ELISA method (reference value: 364.2 +/- 20.5 ng); assay type: functional
MCF7 [6] = experiment: Induction of cytochrome c release in mitochondria of human MCF7 cells incubated for 2 hrs by ELISA method (reference value: 347.8 +/- 14.5 ng); assay type: functional
MCF7 [7] = experiment: Induction of cytochrome c release in extracellular region of human MCF7 cells incubated for 2 hrs by ELISA method (reference value: 15.7 +/- 0.77 ng); assay type: functional
MCF7 [8] = experiment: Induction of cytochrome c release in cytoplasm of human MCF7 cells incubated for 2 hrs by ELISA method (reference value: 44.1 +/- 2.7 ng); assay type: functional
[9] = Toxicity in rabbit erythrocytes assessed as induction of hemolysis at 160 uM incubated for 1 hr by microplate reader assay; assay type: cell-based, Oryctolagus cuniculus; conditions: erythrocyte
Procedure, shortened: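 Rabbit red blood cells in PBS were mixed 1:1 by volume with peptide solution and incubated 1 h at 37 °C, then spun at 1000 g for 5 min. Hemoglobin in the supernatant was read at 540 nm. PBS defined 0% hemolysis and 0.1% Triton X-100 defined 100%.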

[10] = Retention time of the compound by UPLC method; assay type: physicochemical
[11] = Increase in adriamycin uptake in human K562/ADR cells at 5 uM after 2.5 hrs by fluorescence spectrophotometry; assay type: ADME, cell-based
Procedure, shortened: (§2)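 2 × 10^5 MCF-7/ADM or K562/ADM cells were co-incubated 2.5 h with ADM plus peptide, or with verapamil as comparator. After washing in cold PBS, cells were lysed in 0.75 M HCl/0.2% Triton X-100 in isopropanol. Lysate ADM fluorescence was measured by spectrofluorometry at ex 460/em 610 nm.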

MCF7 [12] = experiment: Induction of cytochrome c release in human MCF7 cells at 5 to 20 uM incubated for 2 hrs by ELISA method
MCF7 [13] = experiment: Induction of cytochrome c release in mitochondria of human MCF7 cells at 20 uM incubated for 2 hrs by ELISA method (reference value: 347.8 +/- 14.5 ng); assay type: functional
MCF7 [14] = experiment: Induction of cytochrome c release in cytoplasm of human MCF7 cells at 20 uM incubated for 2 hrs by ELISA method (reference value: 44.1 +/- 2.7 ng); assay type: functional
MCF7 [15] = experiment: Induction of cytochrome c release in extracellular region of human MCF7 cells at 20 uM incubated for 2 hrs by ELISA method (reference value: 15.7 +/- 0.77 ng); assay type: functional
MCF7 [16] = experiment: Induction of cell membrane morphology changes in human MCF7 cells at 20 uM incubated for 30 mins by scanning electron microscopy; assay type: functional, cell-based
Procedure, shortened: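 MCF-7 cells were grown 24 h on coverslips at 1 × 10^5/well and exposed to peptide for 30 min. Cells were gently PBS-washed, fixed in 2.5% glutaraldehyde, and examined by scanning electron microscopy.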

[17] = Increase in adriamycin uptake in human MCF7/ADR cells at 5 uM after 2.5 hrs by fluorescence microscopy; assay type: ADME, cell-based; conditions: nci/adr-res
Procedure, shortened: (§3)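 2 × 10^5 MCF-7/ADM or K562/ADM cells were co-incubated 2.5 h with ADM plus peptide, or with verapamil as comparator. Cells were washed with cold PBS and ADM fluorescence was imaged by fluorescence microscopy.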

MCF7 [18] = experiment: Induction of cytochrome c release in human MCF7 cells at 20 uM incubated for 2 hrs by ELISA method (reference value: 364.2 +/- 20.5 ng); assay type: functional
MCF7 [19] = experiment: Antimigratory activity in human MCF7 cells assessed as inhibition of cell migration at 5 uM incubated for 48 hrs by transwell migration assay; assay type: functional, cell-based
Procedure, shortened: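 Transwell chambers with a porous membrane separating upper and lower compartments. 4 × 10^4 MCF-7 cells were placed in the upper chamber in peptide-containing medium and incubated 48 h. Cells that reached the lower membrane surface were counted.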

MCF7 [20] = experiment: Induction of mitochondrial membrane potential depolarization in human MCF7 cells at 20 uM incubated for 2 hrs by JC1 staining; assay type: functional, cell-based
Procedure, shortened: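 MCF-7 cells were plated at 1 × 10^5/well, grown 24 h, and treated with peptide for 2 h. Mitochondrial membrane potential was assessed with a JC-1 kit by imaging red and green fluorescence.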

NCI/ADR-RES = experiment: Potentiation of adriamycin-induced cytotoxicity against human MCF7/ADR cells at 5 uM after 48 hrs by MTT assay; assay type: functional, cell-based
Procedure, shortened: (§4)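 ADM-resistant MCF-7/ADM or K562/ADM cells, grown in RPMI1640 with 10% FBS at 37 °C and 5% CO2, were seeded at 1 × 10^4 per well and held 24 h. Fixed peptide was added, followed by graded ADM concentrations, for 48 h. MTT was then given for 4 h at 37 °C, formazan dissolved in DMSO and absorbance read at 570 nm. Verapamil served as positive control.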

MCF7 [21] = experiment: Induction of cell membrane alteration in human MCF7 cells at 20 uM incubated for 30 mins by acridine orange/ethidium bromide double staining method; assay type: functional, cell-based
Procedure, shortened: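 MCF-7 cells were plated at 1 × 10^5/well and grown 24 h, then given peptide for 30 min. Cells were washed twice with PBS and stained 10 min in the dark with cold PBS containing acridine orange and ethidium bromide. Excess dye was washed off, then cells were imaged by fluorescence microscopy. Red EB staining marks membrane-compromised cells.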

[22] = Drug uptake in cytosol of human MCF7 cells at 20 uM incubated for 5 mins or 30 mins by fluorescein isothiocyanate labeling based fluorescence microscopy; assay type: ADME, cell-based
Procedure, shortened: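 MCF-7 cells were plated at 1 × 10^5/well and grown 24 h, then exposed to FITC-labeled peptides for 5 min or 30 min. Cells were washed three times with cold PBS, and intracellular fluorescence was imaged by fluorescence microscopy.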

[23] = Increase in adriamycin uptake in human MCF7/ADR cells at 5 uM after 2.5 hrs by fluorescence spectrophotometry; assay type: ADME, cell-based; conditions: nci/adr-res; procedure, shortened: as §2
[24] = Increase in adriamycin uptake in human K562/ADR cells at 5 uM after 2.5 hrs by fluorescence microscopy; assay type: ADME, cell-based; procedure, shortened: as §3
MCF7 [25] = experiment: Antimigratory activity in human MCF7 cells assessed as inhibition of cell migration at 5 uM incubated for 48 hrs by wound healing assay; assay type: functional, cell-based
Procedure, shortened: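 MCF-7 cells were seeded at 2 × 10^5/well and grown 24 h to 90% confluence. A cell-free gap was scratched, and cells migrated in serum-free medium with peptide for 48 h. Wound closure was photographed at 0 h and 48 h.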

K562/Adr = experiment: Potentiation of adriamycin-induced cytotoxicity against human K562/ADR cells at 5 uM after 48 hrs by MTT assay; assay type: functional, cell-based; procedure, shortened: as §4

| Molecule | IC50 (MCF7 [2]) | IC50 (K562) | IC50 [3] | Activity [9] | Retention_time [10] | other results |
| --- | --- | --- | --- | --- | --- | --- |
| COc1cccc2c1C(=O)c1c(O)c3c(c(O)c1C2=O)C[C@@](O)(C(=O)CO)C[C@@H]3O[C@H]1C[C@H](N)[C@H](O)[C@H](C)O1 [DOXORUBICIN] | 0.36 µM | 0.45 µM | 0.53 µM |  |  | IC50 [1]: 52.5 µM; IC50 [4]: 67.6 µM |
| O=c1[nH]cc(F)c(=O)[nH]1 [FLUOROURACIL] | 26.9 µM | 31.6 µM | 30.9 µM |  |  | Activity (MCF7 [5]): 357 ng; Activity (MCF7 [6]): 319.2 ng; Activity (MCF7 [7]): 15.7 ng; Activity (MCF7 [8]): 49.6 ng |
| H-VKRFKKFFRKLKKAV-NH2 | 8.9 µM | 8.6 µM | 87.1 µM | Non-toxic | 3.48 min |  |
| H-VKRFKKFFRKLKKDV-NH2 | 19.9 µM | 44.7 µM | 120 µM | Non-toxic | 3.38 min |  |
| H-VKRFKKFFRKLKKEV-NH2 | 38.9 µM | 36.6 µM | 104 µM | Non-toxic | 3.41 min |  |
| H-VKRFKKFFRKLKKFV-NH2 | 1.3 µM | 3.7 µM | 52.5 µM | Non-toxic | 3.74 min |  |
| H-VKRFKKFFRKLKKGV-NH2 | 15.8 µM | 14.8 µM | 107 µM | Non-toxic | 3.25 min |  |
| H-VKRFKKFFRKLKKHV-NH2 | 5 µM | 10.5 µM | 105 µM | Non-toxic | 3.28 min |  |
| H-VKRFKKFFRKLKKQV-NH2 | 14.5 µM | 16.2 µM | 102 µM | Non-toxic | 3.31 min |  |
| H-VKRFKKFFRKLKKRV-NH2 | 5.5 µM | 8.7 µM | 93.3 µM | Non-toxic | 3.13 min |  |
| H-VKRFKKFFRKLKKSV-NH2 | 21.9 µM | 26.9 µM | 102 µM | Non-toxic | 3.38 min | Activity [11]: Active; Activity (MCF7 [12]): Dose-dependent effect; Activity (MCF7 [13]): 301.4 ng; Activity (MCF7 [14]): 60.3 ng; Activity (MCF7 [15]): 14.7 ng; Activity (MCF7 [16]): Active; Activity [17]: Active; IC50 [1]: 24.1 µM; Activity (MCF7 [18]): 353.4 ng; inhibition (MCF7 [19]): Active; Activity (MCF7 [20]): Active; Activity (NCI/ADR-RES): Active; Activity (MCF7 [21]): Active; Drug uptake [22]: Active; Activity [23]: Active; Activity [24]: Active; inhibition (MCF7 [25]): Active; Activity (K562/Adr): Active; IC50 [4]: 31.6 µM |
| H-VKRFKKFFRKLKKTV-NH2 | 19.1 µM | 17 µM | 110 µM | Non-toxic | 3.44 min |  |
| H-VKRFKKFFRKLKKVV-NH2 | 4.9 µM | 5 µM | 64.6 µM | Non-toxic | 3.69 min |  |

From ChEMBL document CHEMBL3351585, “Design, synthesis and biological evaluation of novel peptides with anti-cancer and drug resistance-reversing activities” (Eur J Med Chem, 2015)
